Screening data as filed in PubChem BioAssay.
Dynein transport: dynein cargo transport inhibition; 3617.4 mouse cells, GR-EGFP nuclear translocation imaging; test concentration mostly 20 µM; stimulated with dexamethasone, 1 µM; hits give low values; z-score, hits read low; hit rate 0.47% among 220,000;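 active means plate z-score of nuclear minus cytoplasmic receptor signal below a set negative limit, without overly bright fluorescence or cell loss, cut at about -3.5 in these data, passing the limit was not always enough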;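 further: z-score of nuclear minus cytoplasmic ring GR-EGFP intensity difference per well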
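medium = tetracycline-free induction medium containing charcoal-stripped FBS | also added = 1.0 µM final dexamethasone stimulus | schedule = 48 h induction, 1 h compound, 30 min dex at 37 °C | technique = fixed, Hoechst-stained cells imaged at 10x for EGFP | measure = GR-EGFP nuclear translocation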
MT stabilizer: microtubule stabilization, imaging screen | HeLa tubulin immunostaining HCS, 24 h; share of cells brighter than vehicle mean+2SD | % tubulin-high responders, % at 10 µM | hit rate 0.83% among 200,000;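 active means plate Z-score above 3 for both tubulin-high and condensed-nucleus cell shares, with cell loss under 80%, at 10 µM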;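 further: anti alpha tubulin signal scored within the nucleus-defined area of each cell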
Autophagy HCS: autophagy modulation, high-content screen | AID 463193 | calls only at 10 µM (by protocol) | MEF GFP-LC3 puncta imaging; test concentration mostly 10 µM | hit rate 0.98% among 190,000;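 active means percentage of spot-positive cells more than 3 SD above its plate mean, without a fluorescence outlier flag or 80% toxicity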;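 further: spot-positive cell cutoff set from DMSO-treated cells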
Ins promoter up: MIN6 insulin promoter up-regulation; z-score at 5 µM; AID 1625; hit rate 0.3% among 190,000; MIN6 insulin promoter-GFP reporter, high-content imaging; hits give high values;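 active means z-score above 3 at 5 µM with at least 500 cells counted in the well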
bCat nuc transl: alters nuclear translocation of beta-catenin in HeLa cells. immunofluorescence imaging. nuclear translocation activity, % at 5 µM. hit rate 0.3% among 190,000;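 active means nuclear translocation activity above 50% at 5 µM, with a well cell count of 50 or more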;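 further: per-cell ratio of nuclear to cytoplasmic median beta-catenin stain intensity; plate controls were DMSO negative control for no effect and GSK-3 inhibitor IX positive control for full effect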
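Test system: human HeLa cells, native beta-catenin. Compound dosing: 5 µM primary single dose, 0.1% DMSO, 0.02–20 µM confirmation series. Incubation: compound exposure 24 h at 37°C. Detection: beta-catenin immunostaining with DAPI counterstain, 20x imaging, 6 fields/well. Read-out basis: Nuclear/cytoplasmic beta-catenin signal ratio, % activation.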
* = called active by the depositor; i = inactive; ? = inconclusive; nt = not tested or not shown; + = active, no number. Compounds with a hit are over-represented: about 2.3% of the library has one in this group of screens.

SMILES	Dynein transport	MT stabilizer	Autophagy HCS	Ins promoter up	bCat nuc transl
CCN1/C(=C/c2cc[n+](C)cc2)C=Cc2cc(C)ccc21	0.02	7	i	?	1
O=[N+]([O-])c1ccc(Sc2cccc3cccnc23)c([N+](=O)[O-])c1	1.5	2	+	0.08	1
COc1ccccc1NC(=O)C1=C(C)NC(SCC(=O)c2ccc(C)cc2)=C(C#N)C1c1ccco1 (centres undefined)	-0.7	2	+	3.3*	1
O=C1N=C(N2CCOCC2)S/C1=C\c1ccc(-c2ccccc2Cl)o1	2.9	8	+	-0.08	-1
CCCCN(C)S(=O)(=O)c1ccc(C(=O)N(CCN(C)C)c2nc3ccc(C)cc3s2)cc1	-0.36	3	i	-1.1	-5
CC1CC2(C)Oc3ccccc3CC2C(C)C1CNCCCN(C)C (centres undefined)	2.6	3	i	?	57*
Cc1occc1C(=O)NC(C)c1ccc2c(c1)OCO2 (centres undefined)	-0.63	3	i	-0.12	-1
COc1cc2c3nnc(-c4ccc(F)cc4)c-3cn(Cc3ccccc3F)c2cc1OC	0.23	3	+	6.3*	0
COC(=O)c1ccc(COc2ccc3c(C)c(C)c(=O)oc3c2)o1	-0.67	4	i	3.5*	nt
OC(COc1cccc2ccccc12)CN1CCN(c2ccccc2Cl)CC1 (centres undefined)	1.4	nt	nt	3.5*	-1
COc1ccc(Cn2c(C3CC3)nc3ccc(NC(=O)c4ccco4)cc3c2=O)cc1	-0.21	13*	i	nt	-1
Cc1ccc(C(O)CSc2nnc(-c3ccc4ccccc4c3)n2C)cc1 (centres undefined)	0.056	nt	nt	-1.1	0
COc1ccc(-c2[nH]ncc2/C=C(/C#N)C(=O)NC2CCCCCC2)cc1	0.3	49*	i	-0.41	7
COc1cc([N+](=O)[O-])ccc1NC(=S)NC(=O)CC(C)(C)C	-0.19	5	i	-1	-6
Cc1cccc(Cc2nnc(CCC(=O)N(C)C3CCOC3)o2)c1 (centres undefined)	-0.64	2	i	-0.14	1
C=CCn1cnc2c(c1=O)c1nc3ccccc3nc1n2/N=C/c1cc(OC)c(OC)c(OC)c1	2.8	8	+	-0.59	-7
CCn1c2ccccc2c2cc(NC(=O)c3cccc(OC)c3)ccc21	-0.29	31*	i	-0.51	-1
CSc1ccc(S(=O)(=O)N(CC(=O)NN=C2CCN(C)CC2)c2ccc(C)cc2)cc1	-0.84	4	i	0.73	0
Cc1cccc(C)c1NC(=O)NC1(C(=O)NCCN2CCOCC2)CCCCC1	0.24	6	i	0.84	0
Cc1ccc(N/C=C(\C#N)S(=O)(=O)c2ccccc2)cc1	0.64	5	i	0.34	3
COc1cccc(N/C(SC)=C(/C#N)C(N)=O)c1	-0.27	22*	i	0.09	-1
CC(/C=N/NC(=O)c1cc(-c2ccc(Cl)cc2)nc2ccccc12)=C\c1ccco1	0.27	14	i	nt	235*
O=C(Cc1ccc(-c2ccccc2)cc1)NCc1ccccc1	-0.16	6	i	-1.1	55*
Cn1nc(C(F)(F)F)c(-c2ccc(F)cc2)c1NC(=O)c1cccnc1	1.2	nt	nt	-0.51	0
CCOC(=O)C1CCN(c2nc3ccccc3nc2C(C#N)C(=O)OC(C)COC)CC1 (centres undefined)	-0.47	5	i	-1.3	nt
SMILES	Dynein transport	MT stabilizer	Autophagy HCS	Ins promoter up	bCat nuc transl
Cc1c(NC(=O)C(C)n2cc([N+](=O)[O-])cn2)c(=O)n(-c2ccccc2)n1C (centres undefined)	0.073	3	i	-0.1	-3
O=C(N/N=C/c1nn(-c2ccccc2)cc1-c1ccc(Cl)cc1)c1ccncc1	0.4	3	i	0.33	6
COc1cc([N+](=O)[O-])cc(/C=N/NC(=O)Cn2nccc2C)c1O	-0.6	nt	nt	nt	1
CCCNCC1C(Oc2ccc(Cl)cc2Cl)C(=O)N1c1cccc(C)c1C (centres undefined)	-0.47	3	+	-1.5	0
COC(=O)c1sccc1NC(=S)N1CCN(c2cccc(C)c2C)CC1	-1.2	15*	i	-0.28	-1
C[n+]1nc(Nc2cccc(F)c2)sc1-c1ccc(C(=O)O)cc1	0.36	nt	nt	0.07	0
NC(=O)c1ccccc1NC(=S)NC(=O)CCc1ccccc1	0.82	23*	i	1.6	nt
Cc1cc(NC(=O)CSc2nnc(N)s2)c([N+](=O)[O-])cc1C	-1.2	4	i	-1.4	-1
Cc1ccc(CC(=O)NCc2ccc(F)cc2)cc1	-0.16	25*	i	-0.12	13
COc1ccc(C2C=C(c3ccc(C)cc3)Nc3ncnn32)cc1 (centres undefined)	3.3	5	i	-0.16	-4
CNC(=O)COC(=O)c1ccc(Cl)c(S(N)(=O)=O)c1	0.84	nt	nt	0.06	-1
C1CCC(C(CC2CCCCN2)C2CCCCC2)CC1 (centres undefined)	-2.5	35*	+	nt	7
Cc1cc(C)nc(Oc2ccc(Br)cc2)n1	-0.5	nt	nt	-0.07	0
NC(=O)c1cccc(CC(=O)c2ccccc2)c1	0.15	nt	nt	-0.21	0
CCOc1cccc(-c2nnc3sc(-c4cc(OC)c(OC)c(OC)c4)nn23)c1	-0.019	3	i	-3.6	-3
CCCCC(=O)NC(c1cccs1)c1cc(Cl)c2cccnc2c1O (centres undefined)	-0.12	6	i	-5.9	2
COc1cc(C(C[N+](=O)[O-])c2c(C)[nH]c3ccccc23)ccc1O (centres undefined)	-0.28	2	+	0.38	-4
O=C(CSCc1ccc(Cl)cc1)Nc1ccc(-c2nnc(-c3ccccc3)o2)cc1	-0.62	6	+	-0.32	2
OCCC1CN(Cc2cn[nH]c2C2CCCCC2)CCN1C1CCCCC1 (centres undefined)	1.3	3	i	-0.06	0
CCOC(=O)C1=C(C)NC(C)=C(C(=O)OCC)C1c1cc2ccc(C)cc2[nH]c1=O	-0.36	45*	i	-0.23	nt
CC(C)C(=O)NC(=S)Nc1ccc(S(=O)(=O)N(C)Cc2ccccc2)cc1	0.57	42*	i	-1.3	2
COc1ccc(N(CC(=O)Nc2ccc3c(c2)OCO3)S(=O)(=O)c2ccc(F)cc2)cc1	-2.6	2	+	-0.33	-1
COc1ccccc1-c1cc(C(=O)Nc2cc(C)nn2-c2ccccc2)no1	0.25	47*	i	-0.16	9
CC1CCN(Cc2ccc(NC(=O)C3CCN(c4nnc(-n5cccc5)s4)CC3)cc2)CC1	-0.39	3	+	-0.34	-1
Cn1cccc1/C=N/NC(=O)CSc1nc2ccccc2n1C	0.39	nt	nt	0.52	1
CN(CC(O)COc1ccc(OCC(O)CN(C)C2CCCCC2)cc1)C1CCCCC1 (centres undefined)	-0.34	2	+	0.07	-4
Cc1sc2nc(CN3CCOCC3)[nH]c(=S)c2c1C	0.24	3	i	0.64	2
CCn1c(C(=O)Nc2ccsc2C(=O)OC)cc2sc(Cl)cc21	1.2	4	+	-0.96	nt
CCCSc1nc(C)nc2c1c(=O)n(C)c(=O)n2C	-0.54	5	+	1.2	1
